# Published values gathered from unrelated publications.
# Lines come from different studies, so protocols differ.
# DYRK1A: Dual specificity tyrosine-phosphorylation-regulated kinase 1A (DYRK1A, Homo sapiens, UniProt Q13627)
SMILES,target,test,setting,quantity,result
CC(=O)ON=C1C=CC(=C(C#N)c2ccccc2)C=C1,DYRK1A,"enzyme activity, inhibitor, ADP detection",20 µM,activity vs control,82%
COc1ccc2oc(-c3ccc4nc(N)oc4c3)c/c(=N\c3ccccc3NC(=O)CCN)c2c1,"Dual specificity tyrosine-phosphorylation-regulated kinase 1B (DYRK1B, Homo sapiens, UniProt Q9Y463)","binding, competition with immobilised ligand",1 µM,remaining binding,102%
CCN1/C(=C/C(C)=O)Sc2ccc(F)cc21,"Neuropeptide Y receptor type 2 (NPY2R, Homo sapiens, UniProt P49146)","ligand displacement, radioligand",10 µM,inhibition,0%
C#Cc1cc(-c2cc(Nc3nc(N[C@@H](C)c4ccc(F)cn4)ncc3Cl)n[nH]2)ccc1C=O,"Dual specificity tyrosine-phosphorylation-regulated kinase 3 (DYRK3, Homo sapiens, UniProt O43781)","enzyme activity, inhibitor",0.2 µM,inhibition,4.84%
CC(C)(C)C1CCc2c(C(=O)N/N=C/c3ccsc3)csc2C1 (centres unmarked),DYRK1A,"enzyme activity, inhibitor, ADP detection",10 µM,inhibition,23.1%
CCCCC(=O)Nc1ccc(-c2ccc3ncn(CCC)c(=O)c3c2)cn1,"Serine/threonine-protein kinase 25 (STK25, Homo sapiens, UniProt O00506)","binding, competition with immobilised ligand",0.5 µM,remaining binding,85%
O=C1C2C3CC(C(Br)C3Br)C2C(=O)N1CC1CCCO1 (centres unmarked),DYRK1A,"enzyme activity, inhibitor, ADP detection",10 µM,inhibition,41.5%
Cc1cc(O)c(-c2ccc([C@@H](C)CN(C)C)cc2)c2c1[nH]c(=O)c1sccc12,"Microtubule-associated serine/threonine-protein kinase 3 (MAST3, Homo sapiens, UniProt O60307)","enzyme activity, inhibitor",0.1 µM,inhibition,2.4%
Nc1ncnc2c1ncn2[C@@H]1O[C@H](COP(=O)(O)OP(=O)(O)O)[C@@H](O)[C@H]1O,"Inositol-tetrakisphosphate 1-kinase (Homo sapiens, UniProt Q13572)","enzyme activity, substrate",,Km,1.5 µM
Cc1nc(Sc2nc(C)nc3sc4c(c23)CCC4)c2c3c(sc2n1)CCC3,DYRK1A,"enzyme activity, inhibitor, ADP detection",10 µM,inhibition,47.4%
C1=C/COCc2cc(ccc2OCCN2CCCC2)Nc2nccc(n2)-c2cccc(c2)COC/1,"Myosin light chain kinase 2, skeletal/cardiac muscle (MYLK2, Homo sapiens, UniProt Q9H1R3)",binding,0.1 µM,remaining binding,76%
CC1(C)Oc2ccc3ccc(=O)oc3c2C/C1=N/O,DYRK1A,"enzyme activity, inhibitor, ADP detection",10 µM,inhibition,38.6%
NC/C(=C\F)COc1cccc(Cn2c(=S)[nH]c(=O)c3[nH]cnc32)c1,"Alpha-1D adrenergic receptor (ADRA1D, Homo sapiens, UniProt P25100)","ligand displacement, radioligand",10 µM,inhibition,< 50%
N#Cc1ccc(NC(=O)Nc2ccccc2)cc1,"Platelet-derived growth factor receptor beta (PDGFRB, Homo sapiens, UniProt P09619)","cell-free assay, competition with immobilised ligand",25 µM,inhibition,67%
